{"source": "ChEMBL document CHEMBL1287702", "about": "“Synthesis, cytotoxicity, and structure-activity relationship (SAR) studies of andrographolide analogues as anti-cancer agent” (Bioorg Med Chem Lett, 2010)", "key": {"K562": {"test_system": "K562", "assay": "Antiproliferative activity against human K562 cells assessed as growth inhibition after 48 hrs by MTS-PMS assay", "type": "functional, cell-based", "summary_of_the_method": "(§1)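 Cells at 2.5-5.0 × 10^4 per 200 µL were exposed to compounds (0-50 µM) for 48 h at 37 °C, 5% CO₂. MTS (2.0 mg/ml) and PMS (0.92 mg/ml), mixed 10:1, were added for 3 h at 37 °C, and A490 was read. Background was subtracted, viability was taken as a % of untreated, and IC50 was found by graphic extrapolation.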"}, "U-937 [1]": {"test_system": "U-937", "assay": "Antiproliferative activity against human U937 cells assessed as growth inhibition after 48 hrs by MTS-PMS assay", "type": "functional, cell-based", "summary_of_the_method": "as §1"}, "THP-1": {"test_system": "THP-1", "assay": "Antiproliferative activity against human THP1 cells assessed as growth inhibition after 48 hrs by MTS-PMS assay", "type": "functional, cell-based", "summary_of_the_method": "as §1"}, "[2]": {"assay": "Antiproliferative activity against human L-132 cells assessed as growth inhibition after 48 hrs by MTS-PMS assay", "type": "cell-based, L132", "summary_of_the_method": "as §1"}, "[3]": {"assay": "Antiproliferative activity against mouse NIH/3T3 cells assessed as growth inhibition after 48 hrs by MTS-PMS assay", "type": "cell-based, NIH3T3", "summary_of_the_method": "as §1"}, "U-937 [4]": {"test_system": "U-937", "assay": "Induction of apoptosis in human U937 cell assessed as formation of apoptotic bodies with membrane blebbing at IC50 concentration after 24 hrs using Hoechst 33258 staining by confocal microscopic analysis", "type": "functional, cell-based"}, "U-937 [5]": {"test_system": "U-937", "assay": "Induction of apoptosis in human U937 cell assessed as pre-necrotic cells at IC50 concentration after 24 hrs using Annexin V-FITC staining by flow cytometry relative to untreated control", "type": "functional"}, "U-937 [6]": {"test_system": "U-937", "assay": "Induction of apoptosis in human U937 cell assessed as late apoptotic cells at IC50 concentration after 24 hrs using Annexin V-FITC staining by flow cytometry relative to untreated control", "type": "functional"}, "U-937 [7]": {"test_system": "U-937", "assay": "Induction of apoptosis in human U937 cell assessed as early apoptotic cells at IC50 concentration after 24 hrs using Annexin V-FITC staining by flow cytometry relative to untreated control", "type": "functional"}, "[8]": {"conditions": "Homo sapiens, K562, 48 h, read-out: IC50"}, "[9]": {"conditions": "Homo sapiens, U-937, 48 h, read-out: IC50"}, "[10]": {"conditions": "Homo sapiens, THP-1, 48 h, read-out: IC50"}, "[11]": {"conditions": "Homo sapiens, L132, 48 h, read-out: IC50"}, "[12]": {"conditions": "Mus musculus, NIH3T3, 48 h, read-out: IC50"}}, "note": "Active and inactive are the calls of the source. The rule behind the calls is not given here.", "data": [{"smiles": "C=C1CC[C@@H]2[C@](C)(CO)[C@H](O)CC[C@@]2(C)[C@@H]1C/C=C1/C(=O)OC[C@H]1OC(=O)c1ccccc1C(=O)O", "values": [{"measurement": "IC50", "setting": "K562; [8]", "value": 41.1, "unit": "µM"}, {"measurement": "IC50", "setting": "U-937 [1]; [9]", "value": 6.27, "unit": "µM"}, {"measurement": "IC50", "setting": "THP-1; [10]", "value": 5.68, "unit": "µM"}, {"measurement": "IC50", "setting": "[2]; [11]", "value": 10.9, "unit": "µM"}, {"measurement": "IC50", "setting": "[3]; [12]", "value": 8.01, "unit": "µM"}]}, {"smiles": "C=C1CC[C@@H]2[C@]3(C)COC(C)(C)O[C@@H]3CC[C@@]2(C)[C@@H]1C/C=C1/C(=O)OC[C@H]1OC(=O)c1ccccc1C(=O)O", "values": [{"measurement": "IC50", "setting": "K562; [8]", "value": 26.9, "unit": "µM"}, {"measurement": "IC50", "setting": "U-937 [1]; [9]", "value": 14.6, "unit": "µM"}, {"measurement": "IC50", "setting": "THP-1; [10]", "value": 12.2, "unit": "µM"}, {"measurement": "IC50", "setting": "[2]; [11]", "value": 18.8, "unit": "µM"}, {"measurement": "IC50", "setting": "[3]; [12]", "value": 16, "unit": "µM"}]}, {"smiles": "C=C1CC[C@@H]2[C@]3(C)COC(C)(C)O[C@@H]3CC[C@@]2(C)[C@@H]1C/C=C1/C(=O)OC[C@H]1OC(=O)/C=C\\C(=O)O", "values": [{"measurement": "IC50", "setting": "THP-1; [10]", "value": 14.8, "unit": "µM"}, {"measurement": "IC50", "setting": "[2]; [11]", "value": 31.1, "unit": "µM"}]}, {"smiles": "C=C1CC[C@@H]2[C@](C)(CO)[C@H](O)CC[C@@]2(C)[C@@H]1CCC1C(=O)OC[C@H]1OC(=O)c1ccccc1C(=O)O", "note": "(stereo partly specified)", "values": [{"measurement": "IC50", "setting": "K562; k562", "value": "Not Active"}, {"measurement": "IC50", "setting": "U-937 [1]; u-937", "value": "Not Active"}, {"measurement": "IC50", "setting": "THP-1; thp-1", "value": "Not Active"}, {"measurement": "IC50", "setting": "[2]; l132", "value": "Not Active"}, {"measurement": "IC50", "setting": "[3]; nih3t3", "value": "Not Active"}]}, {"smiles": "C=C1CC[C@@H]2[C@](C)(CO)[C@H](O)CC[C@@]2(C)[C@@H]1C/C=C1/C(=O)OC[C@H]1OC(=O)CCCC(=O)O", "values": [{"measurement": "IC50", "setting": "K562; [8]", "value": 19.6, "unit": "µM"}, {"measurement": "IC50", "setting": "U-937 [1]; [9]", "value": 9.76, "unit": "µM"}, {"measurement": "IC50", "setting": "THP-1; [10]", "value": 7.53, "unit": "µM"}, {"measurement": "IC50", "setting": "[2]; [11]", "value": 19.5, "unit": "µM"}, {"measurement": "IC50", "setting": "[3]; [12]", "value": 22.1, "unit": "µM"}]}, {"smiles": "C=C1CC[C@@H]2[C@](C)(CO)[C@H](O)CC[C@@]2(C)[C@@H]1C/C=C1/C(=O)OC[C@H]1OC(=O)CCC(=O)O", "values": [{"measurement": "IC50", "setting": "K562; [8]", "value": 25.3, "unit": "µM"}, {"measurement": "Activity", "setting": "U-937 [4]", "value": "Active"}, {"measurement": "Activity", "setting": "U-937 [5]", "value": 2.51, "unit": "%"}, {"measurement": "IC50", "setting": "U-937 [1]; [9]", "value": 5.47, "unit": "µM"}, {"measurement": "IC50", "setting": "THP-1; [10]", "value": 5.84, "unit": "µM"}, {"measurement": "IC50", "setting": "[2]; [11]", "value": 8.5, "unit": "µM"}, {"measurement": "Activity", "setting": "U-937 [6]", "value": 27.25, "unit": "%"}, {"measurement": "Activity", "setting": "U-937 [7]", "value": 18.77, "unit": "%"}, {"measurement": "IC50", "setting": "[3]; [12]", "value": 10.2, "unit": "µM"}]}, {"smiles": "C=C1CC[C@@H]2[C@](C)(CO)[C@H](O)CC[C@@]2(C)[C@@H]1CCC1C(=O)OC[C@H]1OC(=O)CCC(=O)O", "note": "(stereo partly specified)", "values": [{"measurement": "IC50", "setting": "U-937 [1]; u-937", "value": "Not Active"}]}, {"smiles": "C=C1CC[C@@H]2[C@](C)(CO)[C@H](O)CC[C@@]2(C)[C@@H]1CCC1C(=O)OC[C@H]1OC(=O)CCCC(=O)O", "note": "(stereo partly specified)", "values": [{"measurement": "IC50", "setting": "K562; k562", "value": "Not Active"}, {"measurement": "IC50", "setting": "U-937 [1]; u-937", "value": "Not Active"}, {"measurement": "IC50", "setting": "THP-1; thp-1", "value": "Not Active"}, {"measurement": "IC50", "setting": "[2]; l132", "value": "Not Active"}, {"measurement": "IC50", "setting": "[3]; nih3t3", "value": "Not Active"}]}, {"smiles": "C=C1CC[C@@H]2[C@]3(C)COC(C)(C)O[C@@H]3CC[C@@]2(C)[C@@H]1C/C=C1/C(=O)OC[C@H]1OC(=O)CCC(=O)O", "values": [{"measurement": "IC50", "setting": "K562; [8]", "value": 31.4, "unit": "µM"}, {"measurement": "IC50", "setting": "U-937 [1]; [9]", "value": 19.5, "unit": "µM"}, {"measurement": "IC50", "setting": "THP-1; [10]", "value": 10, "unit": "µM"}, {"measurement": "IC50", "setting": "[2]; [11]", "value": 21.7, "unit": "µM"}, {"measurement": "IC50", "setting": "[3]; [12]", "value": 36.7, "unit": "µM"}]}, {"smiles": "C=C1CC[C@@H]2[C@](C)(CO)[C@H](O)CC[C@@]2(C)[C@@H]1C/C=C1/C(=O)OC[C@H]1OC(=O)/C=C\\C(=O)O", "values": [{"measurement": "IC50", "setting": "K562; [8]", "value": 42, "unit": "µM"}, {"measurement": "IC50", "setting": "U-937 [1]; [9]", "value": 9.72, "unit": "µM"}, {"measurement": "IC50", "setting": "THP-1; [10]", "value": 7.77, "unit": "µM"}, {"measurement": "IC50", "setting": "[2]; [11]", "value": 12.8, "unit": "µM"}, {"measurement": "IC50", "setting": "[3]; [12]", "value": 11.3, "unit": "µM"}]}, {"smiles": "C=C1CC[C@@H]2[C@]3(C)COC(C)(C)O[C@@H]3CC[C@@]2(C)[C@@H]1C/C=C1/C(=O)OC[C@H]1OC(=O)CCCC(=O)O", "values": [{"measurement": "IC50", "setting": "K562; [8]", "value": 36.5, "unit": "µM"}, {"measurement": "IC50", "setting": "U-937 [1]; [9]", "value": 15.6, "unit": "µM"}, {"measurement": "IC50", "setting": "THP-1; [10]", "value": 26.2, "unit": "µM"}, {"measurement": "IC50", "setting": "[2]; [11]", "value": 15.1, "unit": "µM"}]}, {"smiles": "C=C1CC[C@@H]2[C@](C)(CO)[C@H](O)CC[C@@]2(C)[C@@H]1CCC1C(=O)OC[C@H]1OC(=O)/C=C\\C(=O)O", "note": "(stereo partly specified)", "values": [{"measurement": "IC50", "setting": "K562; k562", "value": "Not Active"}, {"measurement": "IC50", "setting": "U-937 [1]; u-937", "value": "Not Active"}, {"measurement": "IC50", "setting": "THP-1; thp-1", "value": "Not Active"}, {"measurement": "IC50", "setting": "[2]; l132", "value": "Not Active"}, {"measurement": "IC50", "setting": "[3]; nih3t3", "value": "Not Active"}]}, {"smiles": "C=C1CC[C@@H]2[C@](C)(CO)[C@H](O)CC[C@@]2(C)[C@@H]1C/C=C1/C(=O)OC[C@H]1O", "note": "[ANDROGRAPHOLIDE]", "values": [{"measurement": "IC50", "setting": "K562; [8]", "value": 41.9, "unit": "µM"}, {"measurement": "IC50", "setting": "U-937 [1]; [9]", "value": 12.9, "unit": "µM"}, {"measurement": "IC50", "setting": "THP-1; [10]", "value": 6.69, "unit": "µM"}, {"measurement": "IC50", "setting": "[2]; [11]", "value": 53.8, "unit": "µM"}, {"measurement": "IC50", "setting": "[3]; [12]", "value": 44.5, "unit": "µM"}]}]}
